From PubChem
Runt-CBFb FRET – Runt domain-CBFb interaction inhibition; Q01196+Q13951; Cerulean-Runt/Venus-CBFb FRET ratio 530/480, 1 h; inhibition, % at 20 µM; actives 0.46% (n = 220,000);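 active means inhibition over about 50% at 20 µM in the single-dose screen, limit read from the data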;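 further: 0% = DMSO wells and 100% = excess unlabeled CBFb competitor control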
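Schedule: protein complex preformed 1 h, compound exposure 1 h, room temperature, dark; test system: Cerulean-labeled Runt domain protein; amount: 100 nM per protein; buffer or medium: Tris 50 mM pH 7.5, KCl, K2SO4, 0.01% BSA; read-out: loss of energy transfer signal; detection: FRET fluorescence; controls: 5 µM unlabeled CBFb as full-inhibition high control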
Runt-SMMHC FRET – blocks binding of human RUNX1 Runt domain to CBFb-SMMHC | actives 0.74% (n = 220,000) | inhibition, % at 20 µM | AID 1434 | Cerulean-Runt/Venus-CBFb-SMMHC FRET ratio 530/480, 1 h | Q01196+Q13951;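 active means mean inhibition across duplicate retests at 20 µM reaching about 50%, limit read from the data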;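 further: 0% = DMSO wells and 100% = wells with excess untagged CBFb-SMMHC; inhibitors lower the FRET ratio by blocking Runt binding to CBFb-SMMHC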
AI-2 QS mod – modulators of Vibrio harveyi AI-2 quorum sensing system; activity change, % at 7.5 µM; actives 0.4% (n = 300,000); Vibrio harveyi JMH597 AI-2 luminescence/OD600 ratio, 9 h; active compounds read low; strain lacks LuxN and CqsS sensors; 0 = neutral-control median; AID 2094; in the data active means activity change below about -75%, passing the limit was not always enough;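 further: luminescence divided by OD600 gain over 9 h not by final OD600 alone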
proKLK7 act – activates the human kallikrein-7 zymogen. purified proKLK7, EDANS-DABCYL substrate fluorescence; 100% is mature enzyme control, 0% vehicle. activation, % at 7 µM. actives 0.9% (n = 370,000). AID 652039;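 active means activation above the mean of all tested compounds plus 3 SD, computed per campaign excluding outliers beyond control limits, cut at about 13% in these data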
Target sequence (P49862 whole entry, looked up): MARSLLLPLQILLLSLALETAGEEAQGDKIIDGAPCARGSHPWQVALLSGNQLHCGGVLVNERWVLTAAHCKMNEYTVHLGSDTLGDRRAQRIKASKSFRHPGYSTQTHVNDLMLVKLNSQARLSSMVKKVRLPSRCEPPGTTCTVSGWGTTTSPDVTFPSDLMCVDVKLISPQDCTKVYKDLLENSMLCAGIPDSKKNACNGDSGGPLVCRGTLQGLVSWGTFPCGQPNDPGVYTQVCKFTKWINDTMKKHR
RanGTP-Imp inh – disruptors of Ran-importin-beta complex formation – biochemical, FRET, CFP-Ran, YFP-importin-beta, homogeneous, primary screen. inhibition, % (concentration not given with the values). AID 2216. cell-free CFP-Ran/YFP-importin-beta FRET ratio. actives 1.1% (n = 300,000);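 active means more than half of the replicate wells show a fall in the fluorescence ratio signal beyond about 16%, limit read from the data, passing the limit was not always enough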;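 further: 0% = DMSO wells and 100% = Ran loaded with GDP instead of GTP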
Wee1 stabilizer – blocks degradation of human Wee1 kinase | HeLa Luc-Wee1K328M stability, luciferase luminescence; 100% = proteasome inhibitor MG132 effect | reporter increase, % at 5 µM | actives 1.2% (n = 220,000) | AID 1321 | P30291;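 active means activation above the mean of all tested compounds plus 3 SD, set per screening run, cut at about 8.8% in these data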;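 further: cells exposed to compound for 20 h before luminescence read; 0% = DMSO alone and 100% = MG132 at 30 µM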
An asterisk follows results filed as active; ? = inconclusive; . = no result shown. Hits are enriched below; roughly 2.9% of the tested compounds scored in any of these assays.

SMILES | Runt-CBFb FRET | Runt-SMMHC FRET | AI-2 QS mod | proKLK7 act | RanGTP-Imp inh | Wee1 stabilizer
CCCc1ccc(-c2cc(NC(=O)Cc3c(C)[nH]c4ccccc34)ccc2Nc2cccnc2)cc1 | . | . | . | -2.4 | . | .
COc1ccc(S(=O)(=O)N2CCN(C)CC2)cc1NC(=O)c1ccccc1 | . | . | 25.1 | 0.4 | 1.1 | .
CC(C)CCNC(=O)C(C)N(Cc1ccc(F)cc1)C(=O)c1ccc(CN2CCOCC2)o1 (configuration not stated) | -0.7 | 1.7 | 3.8 | -0.2 | -1.4 | 0.5
CCOC(=O)/C(C#N)=C\c1ccc(N2CCN(C/C=C/c3ccccc3)CC2)cc1 | -118.2 | -64.7 | 39.5 | -0.6 | 90.7* | -1.4
COCCN(Cc1nnc(-c2cccs2)o1)C(=O)CN1C(=O)NC2(CCCCC2)C1=O | . | . | . | 1.1 | . | .
COCCN(C(=O)CN1CCc2ccccc2C1)c1c(N)n(Cc2ccccc2)c(=O)[nH]c1=O | 27.1 | 74.3* | -1.0 | -2.8 | 6.8 | -1.1
CC(C)c1nc(SCC(=O)Nc2ccc3c(c2)OCCO3)n[nH]1 | -0.4 | -3.0 | -12.7 | 0.2 | 19.5* | 3.0
Cc1cc(C=C2C(=O)c3ccccc3C2=O)c(C)n1-c1ccccc1 | -12.7 | -89.4 | 13.7 | 0.7 | -2.5 | -3.2
COc1ccc(CCN2CCC(CN3C(=S)NC[C@@H]3Cc3ccccc3)CC2)cc1OC | . | . | . | -0.7 | . | .
COC(=O)c1ccc2c(=O)n(CCCCCC(=O)NCc3ccc4c(c3)OCO4)c(=O)[nH]c2c1 | 0.0 | 1.8 | 11.6 | 0.3 | 35.2* | -0.2
COc1ccccc1CNC(=O)COc1cc2c(c3oc(=O)cc(C)c13)CCC(C)(C)O2 | . | . | 17.5 | -17.2 | ? | .
COC(=O)C(Cc1c[nH]c2ccccc12)NC(=O)c1cccs1 (configuration not stated) | -0.1 | -0.3 | 12.5 | 0.5 | -1.2 | -1.8
CCCN(CC(=O)NC(=O)NCc1ccccc1)CC(=O)Nc1ccc(F)c(F)c1F | . | . | . | -0.3 | . | .
CCC(=O)N1CCc2cc(OC)c(OC)cc2C1COc1ccc(C(=O)OC)cc1 (configuration not stated) | -0.8 | 0.1 | 21.5 | 0.4 | . | 2.0
NS(=O)(=O)c1ccc(N2N=C(c3ccccc3)CC2c2ccccc2)cc1 (configuration not stated) | 11.4 | 29.3 | 47.2 | -311.8 | -1.8 | 0.1
CCOC(=O)c1c(NC(=O)CSc2nnc(-c3c[nH]c4ccccc34)n2C)sc2c1CCCC2 | 1.0 | 1.5 | 0.4 | 1.5 | 25.9* | -0.3
O=C(NCc1ccco1)c1cnn2c1NC(c1ccc(Br)cc1)CC2C(F)(F)F (configuration not stated) | 0.1 | 7.0 | 19.6 | 0.6 | 24.9* | -1.0
Cc1cccn2c(=O)c3cc(C(=O)NCc4ccco4)c(=N)n(CCOCCO)c3nc12 | . | . | 12.6 | . | 154.7* | -0.5
COCCn1c(=N)c(C(=O)NCc2ccco2)cc2c(=O)n3cc(C)ccc3nc21 | . | . | 7.8 | 9.3 | -3.9 | 0.0
CC(C)OCCCNC(=O)CNC(=O)c1ccc(Cl)c(Cl)c1 | -1.2 | -0.4 | 8.0 | 0.5 | ? | 0.0
Nc1nc(-c2cc(O)ccc2[N+](=O)[O-])cc(-c2ccccc2)c1[N+](=O)[O-] | . | . | 3.1 | 0.5 | 34.0* | .
CSCCC(N=C(NS(=O)(=O)c1ccc(C)cc1)c1ccccc1)C(=O)O (configuration not stated) | -0.2 | -0.3 | 31.0 | 0.3 | 1.1 | 0.9
Cc1cc([N+](=O)[O-])nn1CC(=O)NCc1nc2ccccc2[nH]1 | 1.0 | -0.5 | . | 0.3 | 173.6* | 1.9
O=C(Cc1ccc(Cl)cc1)NNC(=S)NC(=O)c1cccnc1 | 27.0 | -4.2 | -87.6* | -0.2 | 1.4 | -1.4
Cc1ccc(CNc2ccc3c(c2)ncn3C(C)(C)C)cc1 | 6.7 | 43.0 | -47.8 | -0.6 | 36.1* | -1.4
SMILES | Runt-CBFb FRET | Runt-SMMHC FRET | AI-2 QS mod | proKLK7 act | RanGTP-Imp inh | Wee1 stabilizer
CCCN1CCc2c(sc(NC(=O)c3ccc(S(=O)(=O)N4CCN(C(=O)OCC)CC4)cc3)c2C(N)=O)C1 | . | . | 22.9 | -19.8 | 96.5* | .
CCCc1nc2oc3ccccc3c(=O)c2c(=O)n1-c1ccc(C)cc1 | 1.6 | 1.0 | . | -0.1 | -3.8 | 10.0*
CN1CCN(C(c2cccnc2)c2ccc3cccnc3c2O)CC1 (configuration not stated) | 10.4 | 10.0 | -47.5 | . | ? | 2.1
Cc1ccc(NS(=O)(=O)c2csc(C(N)=O)c2)cc1C | . | . | 12.8 | 0.4 | -1.9 | .
CCCc1c(-c2cccc(Cl)c2)ncn1CCc1ccccc1OC | . | . | . | 0.2 | . | .
CCCCN(CC)CCCNC(=O)c1cc2c(=O)n(CC)c3ccccc3c2s1 | . | . | 0.8 | 10.7 | 0.0 | .
O=C(OC12CCCN(C1)/C(=C/c1ccc(Cl)cc1)C2)C1CCCC1 (configuration not stated) | . | . | . | 0.8 | . | .
COc1ccc(C2=C/C(=C\c3cccc(OC(C)=O)c3)C(=O)O2)cc1 | -36.2 | 38.7 | 13.6 | 0.5 | 42.7* | -1.8
Oc1c(N=Nc2ccc(F)cc2)ccc2ccccc12 | . | . | 2.9 | -0.7 | -0.8 | .
Cc1sc2nc(-c3cccs3)oc(=O)c2c1C | . | . | 12.3 | 0.2 | 32.2* | .
Cc1cc(Br)ccc1SCC(=O)OCC(=O)NC1CC1 | 1.1 | -3.2 | 40.8 | -0.1 | -4.6 | 10.4*
Cc1cc(CNC(=O)COC(=O)Cn2[nH]c(=O)c3ccccc3c2=O)cc(C)c1O | . | . | 18.5 | -0.1 | 2.3 | .
COc1ccc(-c2nnn(CC(=O)N(CC3CCCO3)C(C(=O)NC(C)(C)C)c3ccco3)n2)cc1OC (configuration not stated) | -2.2 | -2.0 | 15.5 | 0.2 | ? | -1.2
CCOC(=O)N1CCN(C(=O)C2CCC(C(=O)N3CCN(C(=O)OCC)CC3)CC2)CC1 (configuration not stated) | . | . | . | . | . | 9.5*
CC(C)(C)c1nn2cnnc2n(/N=C/c2ccc(O)cc2)c1=O | -1.0 | -0.4 | 0.6 | 0.2 | 0.0 | 3.9
O=C(Cc1ccccc1)NNC(=S)NC(=O)c1cccs1 | 6.8 | -0.9 | -83.4* | 0.0 | 2.9 | -3.1
COC(=O)c1ccc(/C=C2\Oc3ccccc3NC2=O)cc1 | . | . | 7.7 | -5.5 | 11.5 | .
O=C(CSc1nnc(-c2ccc(F)cc2)c2ccccc12)Nc1ccccc1 | -0.3 | -0.4 | 19.7 | -0.1 | -3.1 | 10.1*
CCc1ccc(/C=N/NC(=O)c2cc(C3CC3)nc3ccccc23)s1 | 0.0 | -1.7 | 21.5 | 1.5 | -2.2 | 10.5*
Cc1ccc(N2CCN(CC(O)COc3ccccc3)CC2)cc1 (configuration not stated) | . | . | 24.3 | 1.0 | 0.8 | .
